The entries come from a sample that favours hits as a whole.
CHOP UPR activ – activators of apoptotic CHOP UPR arm, primary screen, cell-based, CHO-CHOP luciferase reporter, luminescence, uHTS. UPR activation; percent of tunicamycin response over DMSO baseline. activation, % at 10 µM. 330,000 tested, 0.34% active. AID 449763, 2010;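 active means at 10 µM dose, activation of 40% or more, normalized to positive control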
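Evaluation: % reporter activation, DMSO baseline versus tunicamycin full activation; System: CHO-CHOP luciferase reporter cell line; Input: 500 cells/well; Incubation: 6 h compound treatment, 37 °C; Measured by: Steady-Glo luciferase luminescence; Dosing: one dose, 10 µM in 0.5% DMSO; Buffer or medium: F12 medium, 10% FBS; Benchmarks: positive tunicamycin 10 µg/mL, negative DMSO alone.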
Bfl-1 A1 inh – caspase 3/7 activation in MEF A1-2A-BIM cells, primary screen, A1 inhibitor project, cell-based, luminescence, HTS | 330,000 tested, 0.066% active | AID 2462, 2010 | Caspase-Glo 3/7 luminescence, 3 h; percent of clofoctol response, vehicle zero | caspase activation, % (test concentration not listed);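 active means over half of replicate activation scores above 10%, or exactly half above 10 with the replicate mean above 10; inconclusive means replicate mean below 10 yet half the replicates above 10; inactive means over half of replicates below 10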
XBP1 UPR activ – activators of adaptive XBP1 UPR arm, primary screen, cell-based, CHO-XBP1 luciferase reporter, luminescence, uHTS; IRE1-XBP1 UPR activation; percent of tunicamycin response, DMSO as zero; activation, % at 20 µM; 330,000 tested, 0.33% active; AID 463104, 2010;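 active means versus positive control, 20 µM dose yields 30% or more activation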
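Material: IRE1-XBP1 luciferase reporter CHO line / Quantity: one thousand reporter cells per well / Buffer or medium: F12 with 10% serum / Compound: 20 µM single concentration, DMSO 1% / Times: 6 h treatment, 37 °C / Detection: Steady-Glo luciferase glow luminescence, 10 min after reagent addition / Benchmarks: tunicamycin high, DMSO low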
CHOP inh – inhibitors of CHOP promoter induction, primary screen, cell-based, unfolded protein response, luciferase reporter. CHO-K1 CHOP-promoter luciferase, tunicamycin-induced, 15-18 h. inhibition, % at 10 µM. 220,000 tested, 3.8% active. AID 2732, 2010;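 active means compounds that reduced the stress-induced luciferase reporter signal by more than about 70% of percent inhibition, limit read from the data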
Hits are given with their value; n = inactive; u = inconclusive; x = not tested or not shown.

SMILES	CHOP UPR activ	Bfl-1 A1 inh	XBP1 UPR activ	CHOP inh
Cc1ccc(SCC(=O)Nc2ccc(-c3nnc(-c4ccco4)o3)cc2)cc1	n	n	n	75
COc1ccc(Cl)cc1NC(=O)CSc1nnc(COc2ccccc2)n1C	n	n	n	80
CC(C)CC(NC(=O)C(CC(C)C)NC(=O)C(Cc1ccc(OCc2ccccc2)cc1)NC(=O)OC(C)(C)C)C(N)=O (stereo not drawn)	n	n	n	94
Cc1ccc(CNc2ccc(S(=O)(=O)N3CCOCC3)cc2[N+](=O)[O-])cc1	n	n	n	n
CC(=O)c1ccc(S(=O)(=O)N(C)CC(=O)NCC2CCCCC2)cc1	n	n	n	x
CCCc1cc2c(cc1NC(=O)c1ccc(Br)cc1)OCO2	n	n	n	83
O=C1c2ccccc2C(=O)C1c1ccnc2ccccc12	n	n	n	83
O=C(c1ccccc1Cc1ccccc1)N1CCN(S(=O)(=O)c2ccccc2[N+](=O)[O-])CC1	n	n	n	x
O=C(CC1C[C@H](C(=O)N2CCOCC2)[C@@]2(CCC3CCCC3)c3[nH]c4ccccc4c3CCN2C1=O)NCC12CC3CC(CC(C3)C1)C2 (stereo partly drawn)	n	n	n	x
Cc1cccc(-c2noc(CN(C(=O)c3ccc(Br)o3)C(C)C)n2)c1	n	n	n	87.8
CC(C)(C)Nc1nc(N2CCCC2)nc(N2CCCC2)n1	n	n	n	77
CCc1ccc(-c2nc(CN3CCC(C(=O)NCc4ccccc4OC)CC3)c(C)o2)cc1	n	n	n	79
O=C(Nc1cccnc1)c1c(O)c2cccc3c2n(c1=O)CC3	n	n	n	80
Cc1ccc2c(c1)N=C(c1ccc(F)cc1)CO2	n	n	n	78
N#Cc1c(-c2ccc(Br)cc2)cc(-c2cccnc2)nc1N	n	n	n	n
COc1cc(C(=O)NCCCCc2ccccc2)cc(OC)c1OC	n	n	n	x
COc1ccc(/C=C2\SC(=S)N(CCCC(=O)N3CCCCC3CCO)C2=O)cc1 (stereo not drawn)	n	n	n	x
Cc1cc(C)nc(SCC(=O)Nc2nccs2)n1	n	n	n	x
O=C(Nc1ccccc1Oc1ccccc1)c1ccc(Br)o1	n	n	n	86.2
CCOc1cc(/C=N\NC(=O)Cn2nc([N+](=O)[O-])cc2C)ccc1OCc1cccc2ccccc12	n	n	n	88
Cn1c(=O)c(=O)n(C)c2cc(S(=O)(=O)N3CCC(Cc4ccccc4)CC3)ccc21	n	n	n	n
O=C1c2ccccc2NC(c2ccc(Cl)cc2Cl)N1Cc1ccccc1 (stereo not drawn)	n	n	n	87
CCOc1ccc(C(=O)NNC(=O)CN2C(=O)NC3(CCCC3)C2=O)cc1	n	n	n	x
O=C(CN1CCCc2ccccc21)Nc1ccc(F)cc1[N+](=O)[O-]	n	u	n	74
COC(=O)c1cn(NC(=O)CC2CCCCC2)c(=O)c2ccccc12	n	n	n	72
SMILES	CHOP UPR activ	Bfl-1 A1 inh	XBP1 UPR activ	CHOP inh
CC(Sc1nnc(-c2cccnc2)o1)C(=O)NC1CCCCC1 (stereo not drawn)	n	n	n	x
CC(SC1=NCCS1)C(=O)Nc1nnc(-c2ccc(Br)cc2)s1 (stereo not drawn)	n	n	n	85.5
CCN(CCCNC(=O)Cn1ncc2c([nH]c3ccc(C)cc32)c1=O)c1ccccc1	n	n	n	x
CCCCN(CC)C(=O)c1cc2c(=O)[nH]c3ccc(C)cc3c2s1	n	n	n	x
Nc1cc(=O)[nH]c(SCC(=O)N2N=C(c3ccc4ccccc4c3)CC2c2ccccc2)n1 (stereo not drawn)	n	n	n	86.3
COc1ccc(-c2ccc3c(c2)S(=O)(=O)c2cccc(C(=O)NCc4cc(C)oc4C(F)(F)F)c2C3=O)cc1OC	n	n	n	x
CC(=O)Nc1ccc(NC(=O)CSc2ccc(-c3ccco3)nn2)cc1	n	n	n	n
CN(C)CCOC1c2ccccc2CCc2ccc3ccccc3c21 (stereo not drawn)	n	n	n	x
CCC1OC23CCCCC2C(C#N)(C(=N)O3)C1(C#N)C#N (stereo not drawn)	n	n	n	n
Cc1ccc(/C=C2/NC(=O)N(Cc3ccc(Br)cc3)C2=O)o1	n	n	n	105

Bioassay records as filed in PubChem.
